The values below come from ChEMBL document CHEMBL3271938, “Podophyllotoxin analogs. 1. Synthesis and biological evaluation of certain trans-2-aryl-trans-6-hydroxymethyl-3-cyclohexenecarboxylic acid gamma-lactones as antimitotic agents” (1976).

Experiment [1] addresses T1, Tubulin (Bos taurus) (UniProt Q6B856+Q862L2+Q862F3). Put plainly: Displacement of [3H]colchicine from bovine brain tubulin at 10 uM after 90 mins by liquid scintillation counting in presence of 10 uM [3H]colchicine. (In general: Displacement assays read how much labelled ligand stays bound in the presence of the test substance.)
Experiment [2] deals with T1, Tubulin (Bos taurus). Put plainly: Displacement of [3H]colchicine from bovine brain tubulin at 40 uM after 90 mins by liquid scintillation counting in presence of 10 uM [3H]colchicine.
The target of experiment [3] is T1, Tubulin (Bos taurus). Put plainly: Displacement of [3H]colchicine from bovine brain tubulin at 60 uM after 90 mins by liquid scintillation counting in presence of 10 uM [3H]colchicine.
Experiment [4] concerns the target T1, Tubulin (Bos taurus). In words: Displacement of [3H]colchicine from bovine brain tubulin at 100 uM after 90 mins by liquid scintillation counting in presence of 10 uM [3H]colchicine.
Experiment [5] can be described thus: Inhibition of colony formation in BDF1 mouse bone marrow cells assessed as percentage of colony forming cell at 0.5 uM after 7 days by microscopic analysis relative to control. Format: functional. Also on record: scale not given: the % may be the effect or the level left. In short, it runs like this:
(§1)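 Femoral marrow from female BDF1 mice (8-12 weeks) was dispersed and 1 × 10^5 cells plated in 1.0 ml of 0.3% agar. Medium was McCoy's 5A with supplements, 10^-4 M dithiothreitol, 10% fetal calf and 5% horse serum, plus L-cell CSF. Compound came from a 1 mM stock in Me2SO/EtOH saline, diluted serially 1:10. Incubated 7 days at 37°C under 12% CO2/8% O2; colonies counted microscopically as % of control.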

A short description of experiment [6]: Inhibition of colony formation in BDF1 mouse bone marrow cells assessed as percentage of colony forming cell at 5 uM after 7 days by microscopic analysis relative to control. Format: functional. The arrangement: scale not given: the % may be the effect or the level left. Summed up: as §1
Experiment [7] can be described thus: Inhibition of colony formation in BDF1 mouse bone marrow cells assessed as percentage of colony forming cell at 50 uM after 7 days by microscopic analysis relative to control. Also on record: scale not given: the % may be the effect or the level left. In kind it is functional. In short, it runs like this:
as §1

In experiment [8] the test system is P815. Put plainly: Inhibition of colony formation in mouse P815 cells assessed as percentage of colony forming cell at 0.5 uM after 7 days by microscopic analysis relative to control. In kind it is functional. Also on record: scale not given: the % may be the effect or the level left. Summed up:
(§2)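 P-815 mastocytoma cells, passaged in vitro, plated at 1 × 10^3 cells in 1.0 ml of 0.3% agar. Medium was McCoy's 5A with supplements, 10^-4 M dithiothreitol, 10% fetal calf and 5% horse serum. Compound came from a 1 mM stock in Me2SO/EtOH saline, diluted serially 1:10. Incubated 7 days at 37°C under 12% CO2/8% O2; colonies counted microscopically as % of control.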

The test system of experiment [9] is P815. Put plainly: Inhibition of colony formation in mouse P815 cells assessed as percentage of colony forming cell at 5 uM after 7 days by microscopic analysis relative to control. Format: functional. Also on record: scale not given: the % may be the effect or the level left. Summed up:
as §2

In experiment [10] the test system is P815. In words: Inhibition of colony formation in mouse P815 cells assessed as percentage of colony forming cell at 50 uM after 7 days by microscopic analysis relative to control. In kind it is functional. The arrangement: scale not given: the % may be the effect or the level left. Summed up:
as §2

Experiment [11] can be described thus: Inhibition of colony formation in BDF1 mouse bone marrow cells assessed as percentage of colony forming cell at 5 nM after 7 days by microscopic analysis relative to control. Format: functional. The arrangement: scale not given: the % may be the effect or the level left. Summed up:
as §1

The nature of experiment [12]: Inhibition of colony formation in BDF1 mouse bone marrow cells assessed as percentage of colony forming cell at 50 nM after 7 days by microscopic analysis relative to control. The arrangement: scale not given: the % may be the effect or the level left. In kind it is functional. In short, it runs like this:
as §1

The test system of experiment [13] is P815. Put plainly: Inhibition of colony formation in mouse P815 cells assessed as percentage of colony forming cell at 5 nM after 7 days by microscopic analysis relative to control. The arrangement: scale not given: the % may be the effect or the level left. In kind it is functional. Summed up: as §2
The test system of experiment [14] is P815. Put plainly: Inhibition of colony formation in mouse P815 cells assessed as percentage of colony forming cell at 50 nM after 7 days by microscopic analysis relative to control. The arrangement: scale not given: the % may be the effect or the level left. Format: functional. In short, it runs like this: as §2
The target in experiment [15] is T1, Tubulin (Bos taurus). In words: Displacement of [3H]colchicine from bovine brain tubulin at 20 uM after 90 mins by liquid scintillation counting in presence of […].
For experiment [16], the target named is T1, Tubulin (Bos taurus). Put plainly: Displacement of [3H]colchicine from bovine brain tubulin at 50 uM after 90 mins by liquid scintillation counting in presence of 10 uM [3H]colchicine.
The target of experiment [17] is T1, Tubulin (Bos taurus). In words: Displacement of [3H]colchicine from bovine brain tubulin at 200 uM after 90 mins by liquid scintillation counting in presence of 10 uM [3H]colchicine.

In the case of `COc1cc([C@H]2C=CC[C@@H]3COC(=O)[C@H]32)cc(OC)c1OC` (relative stereo), the Activity on Tubulin (Bos taurus) [1] turned out to be 17000 cpm; on Tubulin (Bos taurus) [2], 15500 cpm; at Tubulin (Bos taurus) [3] it was 14600 cpm; at Tubulin (Bos taurus) [4] it was 15200 cpm; in experiment [5], 35%; in experiment [6], 105%. Further, the Activity was determined as 75% in experiment [7], 84% with P815 [8], 42% in the experiment on P815 [9] and 9% with P815 [10].

Take `COc1cc([C@H]2C=CC[C@@H]3C(=O)OC[C@@H]32)cc(OC)c1OC` (relative stereo): the Activity stood at 18500 cpm on Tubulin (Bos taurus) [1]; 11600 cpm at Tubulin (Bos taurus) [2]; 18400 cpm at Tubulin (Bos taurus) [3]; 18200 cpm at Tubulin (Bos taurus) [4]; 75% in experiment [5]; 73% in [6]. The Activity in experiment [7] is 55%; in the experiment with P815 [8] it was 81%; with P815 [9] it was 89%; with P815 [10], 178%.

For the compound `O=C1OC[C@H]2[C@@H]1CC=C[C@@H]2c1ccc2c(c1)OCO2`, the Activity worked out at 19000 cpm at Tubulin (Bos taurus) [1]; 16700 cpm at Tubulin (Bos taurus) [2]; 17000 cpm on Tubulin (Bos taurus) [3]; 17000 cpm on Tubulin (Bos taurus) [4]; 103% in [5]; 105% in experiment [6]. Further, the Activity in experiment [7] came to 121%; in the experiment on P815 [8], 71%; in the experiment with P815 [9], 98%; with P815 [10] it was 106%.

For the compound `O=C1OC[C@H]2CC=CC[C@@H]12`, the Activity at Tubulin (Bos taurus) [1] was 15800 cpm; on Tubulin (Bos taurus) [2] it was 16800 cpm; on Tubulin (Bos taurus) [3], 15900 cpm; at Tubulin (Bos taurus) [4], 14100 cpm; in experiment [5] it was 106%; in [6], 103%. Besides, the Activity amounted to 114% in [7], 93% in the experiment with P815 [8], 69% in the experiment with P815 [9] and 111% with P815 [10].

As to `COc1cc([C@@H]2c3cc4c(cc3[C@H](O)[C@H]3COC(=O)[C@H]23)OCO4)cc(OC)c1OC` [PODOFILOX], the Activity in [11] amounted to 95%; in [12] it was 1%; in experiment [5] it was 0%; in the experiment with P815 [13] it was 91%; in the experiment with P815 [14] it was 0%; in the experiment on P815 [8], 0%.

`O=C1OC[C@H]2CC=CC[C@H]12`: the Activity amounted to 15500 cpm at Tubulin (Bos taurus) [1]; 14900 cpm at Tubulin (Bos taurus) [2]; 15200 cpm on Tubulin (Bos taurus) [3]; 14700 cpm on Tubulin (Bos taurus) [4]; 102% in [5]; 91% in [6]. Also, the Activity worked out at 106% in [7], 102% with P815 [8], 95% in the experiment on P815 [9] and 112% in the experiment on P815 [10].

On to `O=C1OC[C@H]2[C@@H]1CC=C[C@@H]2c1ccccc1` (relative stereo), for which the Activity at Tubulin (Bos taurus) [1] was 15800 cpm; on Tubulin (Bos taurus) [2], 14800 cpm; on Tubulin (Bos taurus) [3] it was 5380 cpm; at Tubulin (Bos taurus) [4] it was 13100 cpm.

On to `O=C1OC[C@H]2CC=C[C@H](c3ccc4c(c3)OCO4)[C@H]12`, for which the Activity on Tubulin (Bos taurus) [1] stood at 16000 cpm; at Tubulin (Bos taurus) [2], 20100 cpm; on Tubulin (Bos taurus) [3] it was 18200 cpm; at Tubulin (Bos taurus) [4], 19600 cpm; in experiment [5] it was 87%; in [6], 143%. For the same compound, the Activity is listed as 170% in [7], 101% in the experiment on P815 [8], 86% with P815 [9] and 143% in the experiment on P815 [10].

Consider `COc1cc([C@H]2C=CC[C@@H]3C(=O)OC[C@H]32)cc(OC)c1OC`, for which the Activity at Tubulin (Bos taurus) [4] was found to be 11500 cpm; on Tubulin (Bos taurus) [15], 9070 cpm; on Tubulin (Bos taurus) [16] it was 11900 cpm; on Tubulin (Bos taurus) [17], 8690 cpm; in experiment [5], 90%; in [6], 74%. Moreover, the Activity in experiment [7] was 135%; in the experiment on P815 [8], 89%; in the experiment with P815 [9], 95%; in the experiment with P815 [10], 109%.

On to `O=C1OC[C@@H]2[C@@H]1CC=C[C@@H]2c1ccc2c(c1)OCO2`, for which the Activity on Tubulin (Bos taurus) [1] is 17400 cpm; on Tubulin (Bos taurus) [2] it was 16700 cpm; on Tubulin (Bos taurus) [3], 15600 cpm; on Tubulin (Bos taurus) [4], 16700 cpm; in experiment [5] it was 104%; in experiment [6], 135%. Besides, the Activity is reported as 166% in experiment [7], 100% in the experiment with P815 [8], 61% in the experiment on P815 [9] and 169% in the experiment on P815 [10].

As to `O=C1OC[C@H]2CC=C[C@H](c3ccccc3)[C@H]12`, the Activity on Tubulin (Bos taurus) [1] stood at 12200 cpm; at Tubulin (Bos taurus) [2], 15600 cpm; on Tubulin (Bos taurus) [3], 18500 cpm; on Tubulin (Bos taurus) [4], 15500 cpm; in experiment [5], 96%; in experiment [6], 95%. Besides, the Activity was found to be 107% in [7], 74% with P815 [8], 75% with P815 [9] and 93% in the experiment on P815 [10].

Take `O=C1OC[C@H]2CC=C[C@H](c3ccc4c(c3)OCO4)[C@@H]12`: the Activity on Tubulin (Bos taurus) [1] is 17600 cpm; at Tubulin (Bos taurus) [2], 17600 cpm; at Tubulin (Bos taurus) [3], 17300 cpm; at Tubulin (Bos taurus) [4] it was 12400 cpm; in experiment [5], 97%; in [6], 105%. Moreover, the Activity is on record as 115% in experiment [7], 89% in the experiment on P815 [8], 112% in the experiment with P815 [9] and 138% with P815 [10].

Take `O=C1OC[C@H]2CC=C[C@H](c3ccccc3)[C@@H]12` (relative stereo): the Activity at Tubulin (Bos taurus) [1] came out at 1320 cpm; at Tubulin (Bos taurus) [2], 12300 cpm; on Tubulin (Bos taurus) [3], 13900 cpm; at Tubulin (Bos taurus) [4] it was 13600 cpm.
